In ChEMBL document CHEMBL1143965, “N-Phenyl-N'-(2-chloroethyl)ureas (CEUs) as potential antineoplastic agents. Part 3: role of carbonyl groups in the covalent binding to the colchicine-binding site” (2008):

Legend:
Assay type in all cases: functional
MCF7 = test: Antiproliferative activity against human MCF7 cells after 48 hrs; settings: MCF7, 48 h
Summary of the method: (§1)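 NCI-style sulforhodamine B growth assay. Cells in high-glucose DMEM with 5% iron-supplemented bovine calf serum were preincubated 24 h at 37 °C, 5% CO2. Drugs in DMSO (final <0.5%) were added at 0.1–100 µM final for 48 h. Cells were fixed with cold TCA (10% final, 60 min, 4 °C), stained with 0.1% SRB, solubilized in 20 mM Tris, and read at 585 nm against a day-0 plate. GI50 was taken; at least two runs in triplicate.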

M21 [1] = test: Cell cycle arrest in human M21 cells by accumulation at S phase at 5 uM after 24 hrs by flow cytometry
Summary of the method: (§2)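 Exponentially growing M21 cells were exposed to drug (DMSO vehicle, <0.5% v/v) for 24 h, then collected and fixed with ice-cold ethanol. 5×10^5 cells were stained in PBS with 50 µg/mL propidium iodide plus 40 U/mL RNase A for 30 min at room temperature. Phase distribution was measured by flow cytometry.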

HT-29 = test: Antiproliferative activity against human HT29 cells after 48 hrs; settings: HT-29, 48 h; summary of the method: as §1
M21 [2] = test: Antiproliferative activity against human M21 cells after 48 hrs; settings: M21, 48 h; summary of the method: as §1
M21 [3] = test: Induction of apoptosis in human M21 cells at 5 uM
M21 [4] = test: Induction of apoptosis in human M21 cells at 15 uM
M21 [5] = test: Cell cycle arrest in human M21 cells by accumulation at S phase at 15 uM after 24 hrs by flow cytometry; summary of the method: as §2
M21 [6] = test: Cell cycle arrest in human M21 cells by accumulation at G0/G1 phase at 15 uM after 24 hrs by flow cytometry; summary of the method: as §2
M21 [7] = test: Cell cycle arrest in human M21 cells by accumulation at G2/M phase at 15 uM after 24 hrs by flow cytometry; summary of the method: as §2
M21 [8] = test: Cell cycle arrest in human M21 cells by accumulation at G2/M phase at 5 uM after 24 hrs by flow cytometry; summary of the method: as §2
M21 [9] = test: Cell cycle arrest in human M21 cells by accumulation at G0/G1 phase at 5 uM after 24 hrs by flow cytometry; summary of the method: as §2
M21 [10] = test: Cell cycle arrest in human M21 cells by accumulation at G2/M phase at 3 uM after 24 hrs by flow cytometry; summary of the method: as §2
M21 [11] = test: Induction of apoptosis in human M21 cells at 3 uM
M21 [12] = test: Cell cycle arrest in human M21 cells by accumulation at G0/G1 phase at 3 uM after 24 hrs by flow cytometry; summary of the method: as §2
M21 [13] = test: Cell cycle arrest in human M21 cells by accumulation at S phase at 10 uM after 24 hrs by flow cytometry; summary of the method: as §2
M21 [14] = test: Cell cycle arrest in human M21 cells by accumulation at G0/G1 phase at 10 uM after 24 hrs by flow cytometry; summary of the method: as §2
M21 [15] = test: Cell cycle arrest in human M21 cells by accumulation at G2/M phase at 10 uM after 24 hrs by flow cytometry; summary of the method: as §2
M21 [16] = test: Induction of apoptosis in human M21 cells at 10 uM
M21 [17] = test: Cell cycle arrest in human M21 cells by accumulation at S phase at 3 uM after 24 hrs by flow cytometry; summary of the method: as §2
M21 [18] = test: Induction of apoptosis in human M21 cells at 1.2 uM
M21 [19] = test: Cell cycle arrest in human M21 cells by accumulation at G0/G1 phase at 4 uM after 24 hrs by flow cytometry; summary of the method: as §2
M21 [20] = test: (§3) Cell cycle arrest in human M21 cells by accumulation at G0/G1 phase at 1.2 uM after 24 hrs by flow cytometry; summary of the method: as §2
M21 [21] = test: Cell cycle arrest in human M21 cells by accumulation at S phase at 4 uM after 24 hrs by flow cytometry; summary of the method: as §2
M21 [22] = test: Cell cycle arrest in human M21 cells by accumulation at G2/M phase at 4 uM after 24 hrs by flow cytometry; summary of the method: as §2
M21 [23] = test: as §3; summary of the method: as §2; remark: listed apart in the source
M21 [24] = test: Induction of apoptosis in human M21 cells at 4 uM
M21 [25] = test: Cell cycle arrest in human M21 cells by accumulation at S phase at 1.2 uM after 24 hrs by flow cytometry; summary of the method: as §2
M21 [26] = test: Cell cycle arrest in human M21 cells by accumulation at G0/G1 phase at 21 uM after 24 hrs by flow cytometry; summary of the method: as §2
M21 [27] = test: Cell cycle arrest in human M21 cells by accumulation at G2/M phase at 175 uM after 24 hrs by flow cytometry; summary of the method: as §2
M21 [28] = test: Cell cycle arrest in human M21 cells by accumulation at G0/G1 phase at 175 uM after 24 hrs by flow cytometry; summary of the method: as §2
M21 [29] = test: Induction of apoptosis in human M21 cells at 175 uM
M21 [30] = test: Cell cycle arrest in human M21 cells by accumulation at G2/M phase at 7 uM after 24 hrs by flow cytometry; summary of the method: as §2
M21 [31] = test: Cell cycle arrest in human M21 cells by accumulation at G0/G1 phase at 7 uM after 24 hrs by flow cytometry; summary of the method: as §2
M21 [32] = test: Cell cycle arrest in human M21 cells by accumulation at G2/M phase at 21 uM after 24 hrs by flow cytometry; summary of the method: as §2
M21 [33] = test: Cell cycle arrest in human M21 cells by accumulation at S phase at 21 uM after 24 hrs by flow cytometry; summary of the method: as §2
M21 [34] = test: Cell cycle arrest in human M21 cells by accumulation at S phase at 7 uM after 24 hrs by flow cytometry; summary of the method: as §2
M21 [35] = test: Cell cycle arrest in human M21 cells by accumulation at S phase at 175 uM after 24 hrs by flow cytometry; summary of the method: as §2
M21 [36] = test: Induction of apoptosis in human M21 cells at 21 uM
M21 [37] = test: Induction of apoptosis in human M21 cells at 7 uM

| SMILES | GI50 (MCF7) | GI50 (HT-29) | GI50 (M21 [2]) | further results |
| --- | --- | --- | --- | --- |
| CCCCCc1cccc(NC(=O)NCCCl)c1 | 1.6 µM | 0.96 µM | 0.87 µM | Activity (M21 [10]): 50%; Activity (M21 [11]): 18%; Activity (M21 [12]): 14%; Activity (M21 [13]): 7%; Activity (M21 [14]): 6%; Activity (M21 [15]): 49%; Activity (M21 [16]): 31%; Activity (M21 [17]): 11% |
| CCOC(=O)c1cccc(NC(=O)NCCCl)c1 | > 100 µM | > 100 µM | 96.4 µM |  |
| O=C(NCCCl)Nc1cccc(CCCCCO)c1 | 0.48 µM | 0.16 µM | 0.27 µM | Activity (M21 [18]): 12%; Activity (M21 [19]): 6%; Activity (M21 [20]): 50%; Activity (M21 [21]): 7%; Activity (M21 [22]): 53%; Activity (M21 [23]): 50%; Activity (M21 [24]): 27%; Activity (M21 [25]): 11% |
| CCOC(=O)Cc1cccc(NC(=O)NCCCl)c1 | > 100 µM | > 100 µM | > 100 µM |  |
| O=C(O)CCCCc1cccc(NC(=O)NCCCl)c1 | > 100 µM | > 100 µM | > 100 µM |  |
| NC(=O)c1cccc(NC(=O)NCCCl)c1 | > 100 µM | > 100 µM | > 100 µM |  |
| COC(=O)c1cccc(NC(=O)NCCCl)c1 | > 100 µM | 80.2 µM | 86.2 µM |  |
| O=C(O)Cc1cccc(NC(=O)NCCCl)c1 | > 100 µM | > 100 µM | > 100 µM |  |
| NC(=O)CCCCCc1cccc(NC(=O)NCCCl)c1 | 21.8 µM | 5.7 µM | 8.9 µM |  |
| O=C(NCCCl)Nc1cccc(C(=O)O)c1 | 82.9 µM | 68.1 µM | 67.9 µM |  |

The next lines start with results.

| GI50 (MCF7) | GI50 (HT-29) | SMILES | GI50 (M21 [2]) | further results |
| --- | --- | --- | --- | --- |
| 2 µM | 0.6 µM | CC(=O)CCCCc1cccc(NC(=O)NCCCl)c1 | 1.1 µM | Activity (M21 [1]): 13%; Activity (M21 [3]): 11%; Activity (M21 [4]): 23%; Activity (M21 [5]): 10%; Activity (M21 [6]): 6%; Activity (M21 [7]): 53%; Activity (M21 [8]): 25%; Activity (M21 [9]): 44% |
| 22.5 µM | 19.8 µM | CCOC(=O)CCCCCc1cccc(NC(=O)NCCCl)c1 | 17.7 µM |  |
| 3.9 µM | 0.9 µM | CC(=O)CCCCCc1cccc(NC(=O)NCCCl)c1 | 2.1 µM | Activity (M21 [1]): 18%; Activity (M21 [3]): 21%; Activity (M21 [4]): 16%; Activity (M21 [5]): 18%; Activity (M21 [6]): 11%; Activity (M21 [7]): 53%; Activity (M21 [8]): 48%; Activity (M21 [9]): 10% |
| 1.9 µM | 0.84 µM | COCCCCCc1cccc(NC(=O)NCCCl)c1 | 0.94 µM | Activity (M21 [10]): 37%; Activity (M21 [11]): 14%; Activity (M21 [12]): 29%; Activity (M21 [13]): 9%; Activity (M21 [14]): 7%; Activity (M21 [15]): 52%; Activity (M21 [16]): 24%; Activity (M21 [17]): 14% |
| 8.7 µM | 8.2 µM | CCOC(=O)CCCCc1cccc(NC(=O)NCCCl)c1 | 11 µM |  |
| 11.2 µM | 3.6 µM | NC(=O)CCCCc1cccc(NC(=O)NCCCl)c1 | 5.7 µM |  |
| > 100 µM | 82.7 µM | COC(=O)Cc1cccc(NC(=O)NCCCl)c1 | > 100 µM |  |
| 10.2 µM | 7.2 µM | COC(=O)CCCCCc1cccc(NC(=O)NCCCl)c1 | 7.1 µM | Activity (M21 [26]): 49%; Activity (M21 [27]): 72%; Activity (M21 [28]): 8%; Activity (M21 [29]): 19%; Activity (M21 [30]): 14%; Activity (M21 [31]): 45%; Activity (M21 [32]): 15%; Activity (M21 [33]): 31%; Activity (M21 [34]): 37%; Activity (M21 [35]): 1%; Activity (M21 [36]): 5%; Activity (M21 [37]): 4% |
| > 100 µM | > 100 µM | NC(=O)Cc1cccc(NC(=O)NCCCl)c1 | > 100 µM |  |
| > 100 µM | 35.9 µM | O=C(O)CCCCCc1cccc(NC(=O)NCCCl)c1 | 47.5 µM |  |
| > 100 µM | > 100 µM | CC(=O)c1cccc(NC(=O)NCCCl)c1 | > 100 µM |  |
| 15.1 µM | 8.1 µM | COC(=O)CCCCc1cccc(NC(=O)NCCCl)c1 | 7.3 µM | Activity (M21 [26]): 40%; Activity (M21 [27]): 62%; Activity (M21 [28]): 18%; Activity (M21 [29]): 19%; Activity (M21 [30]): 14%; Activity (M21 [31]): 46%; Activity (M21 [32]): 20%; Activity (M21 [33]): 34%; Activity (M21 [34]): 36%; Activity (M21 [35]): 1%; Activity (M21 [36]): 6%; Activity (M21 [37]): 4% |
